Experimental data reported in ChEMBL document CHEMBL1828601, “Small molecule peptidomimetic inhibitors of importin α/β mediated nuclear transport” (Bioorg Med Chem, 2010).
The source made the active and inactive calls. No rule for the calls is given here.

The molecules below were run on FGM (assay: Inhibition of importin alpha/beta-mediated nuclear transportation of Alexa555-BSA-NLS in human FGM cell nucleus at 500 uM after 30 mins by fluorescence microscopy).
Assay type: cell-based

Compound	inhibition
C[C@H](N)C(=O)N1C[C@@H](C(=O)NCCc2c[nH]c3ccccc23)[C@H](C(=O)NCCc2c[nH]c3ccccc23)C1	inactive
NCCCCNC(=O)[C@@H]1CN(C(=O)[C@@H](N)CCCCN)C[C@H]1C(=O)NCCc1ccc2ccccc2c1	inactive
CC(C)[C@H](N)C(=O)Nc1ccc(C(=O)N[C@@H](CCc2ccccc2)C(=O)O)cc1OCc1ccc(Cl)cc1	inactive
N[C@@H](Cc1c[nH]cn1)C(=O)Nc1ccc(C(=O)N[C@@H](CCc2ccccc2)C(=O)O)cc1OCc1ccc(Cl)cc1	inactive
N[C@@H](Cc1ccc(O)cc1)C(=O)N1C[C@@H](C(=O)NCCc2c[nH]cn2)[C@H](C(=O)NCCc2c[nH]c3ccccc23)C1	Active
NCCCCNC(=O)[C@@H]1CN(C(=O)[C@@H](N)CCc2ccc(O)cc2)C[C@H]1C(=O)NCCc1ccc2ccccc2c1	inactive
N[C@@H](Cc1cnc[nH]1)C(=O)N1C[C@@H](C(=O)NCCc2c[nH]c3ccccc23)[C@H](C(=O)NCCc2c[nH]c3ccccc23)C1	inactive
CC(C)C[C@H](N)C(=O)Nc1ccc(C(=O)N[C@@H](CCc2ccccc2)C(=O)O)cc1OCc1ccccc1	Active
NCC(=O)Nc1ccc(C(=O)N[C@@H](CCc2ccccc2)C(=O)O)cc1OCc1ccccc1	Active
N[C@@H](Cc1c[nH]cn1)C(=O)Nc1ccc(C(=O)N[C@@H](CCc2ccccc2)C(=O)O)cc1OCc1ccccc1	inactive
NCCCC[C@H](N)C(=O)Nc1ccc(C(=O)N[C@@H](CCc2ccccc2)C(=O)O)cc1OCc1ccccc1	Active
CC(C)COc1cc(C(=O)N[C@@H](Cc2ccc3ccccc3c2)C(=O)O)ccc1NC(=O)[C@@H](N)CCCCN	inactive
CC(C)COc1cc(C(=O)N[C@@H](Cc2ccc3ccccc3c2)C(=O)O)ccc1NC(=O)[C@H](C)N	Active
N[C@@H](CC(=O)O)C(=O)N1C[C@@H](C(=O)NCCc2c[nH]c3ccccc23)[C@H](C(=O)NCCc2c[nH]c3ccccc23)C1	inactive
CC(C)COc1cc(C(=O)N[C@@H](Cc2ccc3ccccc3c2)C(=O)O)ccc1NC(=O)[C@@H](N)CC(N)=O	inactive
CC(C)COc1cc(C(=O)N[C@@H](Cc2ccc3ccccc3c2)C(=O)O)ccc1NC(=O)CN	inactive
CC(C)COc1cc(C(=O)N[C@@H](Cc2ccc3ccccc3c2)C(=O)O)ccc1NC(=O)[C@@H](N)Cc1c[nH]c2ccccc12	inactive
CC(C)COc1cc(C(=O)N[C@@H](Cc2ccc3ccccc3c2)C(=O)O)ccc1NC(=O)[C@@H](N)CC(=O)O	inactive
CC(C)COc1cc(C(=O)N[C@@H](Cc2ccc3ccccc3c2)C(=O)O)ccc1NC(=O)[C@@H](N)Cc1ccccc1	Active
COc1ccc(C[C@H](N)C(=O)Nc2ccc(C(=O)N[C@@H](Cc3ccc4ccccc4c3)C(=O)O)cc2OCC(C)C)cc1	Active
CC(C)C[C@H](N)C(=O)N1C[C@@H](C(=O)NCCc2c[nH]c3ccccc23)[C@H](C(=O)NCCc2c[nH]c3ccccc23)C1	inactive
COc1ccc(C[C@H](N)C(=O)N2C[C@@H](C(=O)NCCc3c[nH]c4ccccc34)[C@H](C(=O)NCCc3c[nH]c4ccccc34)C2)cc1	inactive

Compound	inhibition
CSCC[C@H](N)C(=O)Nc1ccc(C(=O)N[C@@H](Cc2ccc3ccccc3c2)C(=O)O)cc1OCC(C)C	inactive
C[C@@H](O)[C@H](N)C(=O)Nc1ccc(C(=O)N[C@@H](CCc2ccccc2)C(=O)O)cc1OCc1ccccc1	Active
N[C@@H](Cc1ccc(O)cc1)C(=O)Nc1ccc(C(=O)N[C@@H](CCc2ccccc2)C(=O)O)cc1OCc1ccccc1	Active
CC(C)[C@H](N)C(=O)Nc1ccc(C(=O)N[C@@H](CCc2ccccc2)C(=O)O)cc1OCc1ccccc1	Active
NCCCC[C@H](N)C(=O)N1C[C@@H](C(=O)NCCc2c[nH]c3ccccc23)[C@H](C(=O)NCCc2c[nH]c3ccccc23)C1	Active
N[C@@H](CCc1ccccc1)C(=O)Nc1ccc(C(=O)N[C@@H](CCc2ccccc2)C(=O)O)cc1OCc1ccccc1	Active
CC(C)COc1cc(C(=O)N[C@@H](Cc2ccc3ccccc3c2)C(=O)O)ccc1NC(=O)[C@@H](N)Cc1ccc2ccccc2c1	inactive
CC[C@H](C)[C@H](N)C(=O)Nc1ccc(C(=O)N[C@@H](Cc2ccc3ccccc3c2)C(=O)O)cc1OCC(C)C	inactive
CC(C)COc1cc(C(=O)N[C@@H](Cc2ccc3ccccc3c2)C(=O)O)ccc1NC(=O)[C@@H](N)Cc1ccc(Cl)cc1	inactive
C[C@H](N)C(=O)Nc1ccc(C(=O)N[C@@H](CCc2ccccc2)C(=O)O)cc1OCc1ccccc1	inactive
C[C@@H](O)[C@H](N)C(=O)N1C[C@@H](C(=O)NCCc2c[nH]c3ccccc23)[C@H](C(=O)NCCc2c[nH]c3ccccc23)C1	inactive
CC(C)COc1cc(C(=O)N[C@@H](Cc2ccc3ccccc3c2)C(=O)O)ccc1NC(=O)[C@@H](N)[C@@H](C)O	inactive
CC(C)COc1cc(C(=O)N[C@@H](Cc2ccc3ccccc3c2)C(=O)O)ccc1NC(=O)[C@@H](N)CC(C)C	inactive
N[C@@H](CCc1ccc(Cl)cc1)C(=O)N1C[C@@H](C(=O)NCCc2c[nH]c3ccccc23)[C@H](C(=O)NCCc2c[nH]c3ccccc23)C1	inactive
CSCC[C@H](N)C(=O)N1C[C@@H](C(=O)NCCc2c[nH]c3ccccc23)[C@H](C(=O)NCCc2c[nH]c3ccccc23)C1	inactive
CC(C)COc1cc(C(=O)N[C@@H](Cc2ccc3ccccc3c2)C(=O)O)ccc1NC(=O)[C@@H](N)Cc1ccc(O)cc1	Active
CC(C)COc1cc(C(=O)N[C@@H](Cc2ccc3ccccc3c2)C(=O)O)ccc1NC(=O)[C@@H](N)C(C)C	inactive
COc1ccc(C[C@H](N)C(=O)Nc2ccc(C(=O)N[C@@H](CCc3ccccc3)C(=O)O)cc2OCc2ccccc2)cc1	inactive
NC(=O)C[C@H](N)C(=O)Nc1ccc(C(=O)N[C@@H](CCc2ccccc2)C(=O)O)cc1OCc1ccccc1	inactive
N[C@@H](Cc1ccc(Cl)cc1)C(=O)Nc1ccc(C(=O)N[C@@H](CCc2ccccc2)C(=O)O)cc1OCc1ccccc1	inactive
N[C@@H](CC(=O)O)C(=O)Nc1ccc(C(=O)N[C@@H](CCc2ccccc2)C(=O)O)cc1OCc1ccccc1	inactive
CC(C)COc1cc(C(=O)N[C@@H](Cc2ccc3ccccc3c2)C(=O)O)ccc1NC(=O)[C@@H](N)Cc1c[nH]cn1	inactive

Compound	inhibition
N[C@@H](CCc1ccccc1)C(=O)N1C[C@@H](C(=O)NCCc2c[nH]c3ccccc23)[C@H](C(=O)NCCc2c[nH]c3ccccc23)C1	inactive
N[C@@H](Cc1c[nH]c2ccccc12)C(=O)N1C[C@@H](C(=O)NCCc2c[nH]c3ccccc23)[C@H](C(=O)NCCc2c[nH]c3ccccc23)C1	inactive
CC(C)[C@H](N)C(=O)N1C[C@@H](C(=O)NCCc2c[nH]c3ccccc23)[C@H](C(=O)NCCc2c[nH]c3ccccc23)C1	inactive
CSCC[C@H](N)C(=O)Nc1ccc(C(=O)N[C@@H](CCc2ccccc2)C(=O)O)cc1OCc1ccccc1	Active
CC(C)COc1cc(C(=O)N[C@@H](Cc2ccc3ccccc3c2)C(=O)O)ccc1NC(=O)[C@@H](N)CCc1ccccc1	inactive
N[C@@H](CO)C(=O)Nc1ccc(C(=O)N[C@@H](CCc2ccccc2)C(=O)O)cc1OCc1ccccc1	Active
N[C@@H](Cc1ccc(Cl)cc1)C(=O)N1C[C@@H](C(=O)NCCc2c[nH]c3ccccc23)[C@H](C(=O)NCCc2c[nH]c3ccccc23)C1	inactive
N[C@@H](Cc1ccc2ccccc2c1)C(=O)N1C[C@@H](C(=O)NCCc2c[nH]c3ccccc23)[C@H](C(=O)NCCc2c[nH]c3ccccc23)C1	inactive
CC[C@H](N)C(=O)Nc1ccc(C(=O)N[C@@H](CCc2ccccc2)C(=O)O)cc1OCc1ccccc1	Active
N[C@@H](CO)C(=O)N1C[C@@H](C(=O)NCCc2c[nH]c3ccccc23)[C@H](C(=O)NCCc2c[nH]c3ccccc23)C1	inactive
N[C@@H](CCc1ccc(O)cc1)C(=O)N1C[C@@H](C(=O)NCCc2c[nH]c3ccccc23)[C@H](C(=O)NCCc2c[nH]c3ccccc23)C1	inactive
N[C@@H](Cc1ccc(O)cc1)C(=O)N1C[C@@H](C(=O)NCCc2c[nH]c3ccccc23)[C@H](C(=O)NCCc2c[nH]c3ccccc23)C1	inactive
N[C@@H](Cc1ccccc1)C(=O)N1C[C@@H](C(=O)NCCc2c[nH]c3ccccc23)[C@H](C(=O)NCCc2c[nH]c3ccccc23)C1	inactive
CC[C@H](C)[C@H](N)C(=O)N1C[C@@H](C(=O)NCCc2c[nH]c3ccccc23)[C@H](C(=O)NCCc2c[nH]c3ccccc23)C1	inactive
N[C@@H](Cc1c[nH]c2ccccc12)C(=O)Nc1ccc(C(=O)N[C@@H](CCc2ccccc2)C(=O)O)cc1OCc1ccccc1	inactive
CC(C)COc1cc(C(=O)N[C@@H](Cc2ccc3ccccc3c2)C(=O)O)ccc1NC(=O)[C@@H](N)CO	inactive
NC(=O)C[C@H](N)C(=O)N1C[C@@H](C(=O)NCCc2c[nH]c3ccccc23)[C@H](C(=O)NCCc2c[nH]c3ccccc23)C1	inactive
CC[C@H](N)C(=O)Nc1ccc(C(=O)N[C@@H](Cc2ccc3ccccc3c2)C(=O)O)cc1OCC(C)C	inactive
N[C@@H](Cc1ccc2ccccc2c1)C(=O)Nc1ccc(C(=O)N[C@@H](CCc2ccccc2)C(=O)O)cc1OCc1ccccc1	inactive
N[C@@H](Cc1ccccc1)C(=O)Nc1ccc(C(=O)N[C@@H](CCc2ccccc2)C(=O)O)cc1OCc1ccccc1	Active

These molecules were tested on FGM (assay: Inhibition of importin alpha/beta-mediated nuclear transportation of Alexa555-GST-M9 in human FGM cell nucleus at 500 uM after 30 mins by fluorescence microscopy).
Assay type: cell-based
Outline: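 Transportin-dependent import measured the same way in permeabilized FGM cells, with 0.5 μM Alexa555-GST-M9 cargo in place of BSA-NLS. Conditions: 3 mg/ml HeLa cytosol, ATP-regenerating system, 0.2 mM GTP, 1% DMSO, 30 min at 30°C. Positive control was 1 mg/ml WGA. Nuclear cargo fluorescence quantified per nucleus by automated imaging.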

Compound	inhibition
NCCCCNC(=O)[C@@H]1CN(C(=O)[C@@H](N)CCCCN)C[C@H]1C(=O)NCCc1ccc2ccccc2c1	inactive
CC(C)[C@H](N)C(=O)Nc1ccc(C(=O)N[C@@H](CCc2ccccc2)C(=O)O)cc1OCc1ccc(Cl)cc1	inactive
N[C@@H](Cc1c[nH]cn1)C(=O)Nc1ccc(C(=O)N[C@@H](CCc2ccccc2)C(=O)O)cc1OCc1ccc(Cl)cc1	inactive
N[C@@H](Cc1ccc(O)cc1)C(=O)N1C[C@@H](C(=O)NCCc2c[nH]cn2)[C@H](C(=O)NCCc2c[nH]c3ccccc23)C1	Active
NCCCCNC(=O)[C@@H]1CN(C(=O)[C@@H](N)CCc2ccc(O)cc2)C[C@H]1C(=O)NCCc1ccc2ccccc2c1	inactive
